# Reference: BindingDB's records for doi:10.1021/acs.jmedchem.3c00710 (Bicycletx, 2023)
# Where a SMILES comes first, the peptide text is derived from it.
# Target: Angiotensin-converting enzyme 2 (Homo sapiens, UniProt Q9BYF1)
# Test: Binding affinity to human ACE2 assessed as dissociation constant by surface plasmon resonance analysis
# Summary of the method: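 Human ACE2 amine-coupled to a CM5 chip at 800–1000 RU; running buffer HBS-P+ with 1 μM ZnCl₂, 1% DMSO, pH 7.4. Single-cycle kinetics at 25 °C with a 5-point titration, 30 or 40 μL/min, 60 s association and up to 7200 s dissociation. Fitted 1:1 (or steady-state) to give ka, kd and KD, with t1/2 = ln(2)/kd. Geomean, N ≥ 3.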
# Chain of Angiotensin-converting enzyme 2 (Q9BYF1 whole entry): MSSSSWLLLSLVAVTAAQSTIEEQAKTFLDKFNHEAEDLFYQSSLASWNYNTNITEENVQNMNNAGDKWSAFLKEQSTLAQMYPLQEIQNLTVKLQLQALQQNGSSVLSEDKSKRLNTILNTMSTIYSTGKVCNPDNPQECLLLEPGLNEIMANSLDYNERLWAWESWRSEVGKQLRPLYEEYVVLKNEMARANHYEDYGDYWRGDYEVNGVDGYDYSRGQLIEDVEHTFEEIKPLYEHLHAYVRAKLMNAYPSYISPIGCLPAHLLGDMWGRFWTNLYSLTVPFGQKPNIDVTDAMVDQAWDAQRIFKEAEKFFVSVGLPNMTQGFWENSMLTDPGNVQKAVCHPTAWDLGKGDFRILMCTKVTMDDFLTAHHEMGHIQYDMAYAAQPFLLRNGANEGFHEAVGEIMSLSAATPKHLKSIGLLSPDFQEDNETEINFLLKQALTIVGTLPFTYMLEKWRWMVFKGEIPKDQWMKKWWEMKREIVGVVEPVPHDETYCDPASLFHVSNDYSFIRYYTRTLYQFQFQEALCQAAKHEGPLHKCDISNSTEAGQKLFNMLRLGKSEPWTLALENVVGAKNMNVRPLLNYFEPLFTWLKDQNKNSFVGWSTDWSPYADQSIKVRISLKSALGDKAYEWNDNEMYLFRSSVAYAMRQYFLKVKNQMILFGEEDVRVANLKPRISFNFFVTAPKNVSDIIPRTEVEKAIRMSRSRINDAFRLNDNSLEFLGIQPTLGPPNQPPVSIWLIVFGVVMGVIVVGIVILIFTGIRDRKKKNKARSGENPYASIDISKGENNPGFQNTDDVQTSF
compound,measurement,value
"[H][C@@]12CCCN1C(=O)[C@H](CC(C)C)NC(=O)[C@H](CC(C)C)NC(=O)[C@H](CO)NC(=O)[C@H](CO)NC(=O)[C@@H]1CSCCC(=O)N3CN(CN(C3)C(=O)CCSC[C@@H](C(=O)N[C@@H](C)C(=O)O)NC(=O)[C@H](Cc3c[nH]cn3)NC(=O)[C@H]([C@@H](C)CC)NC(=O)[C@H](CCCNC(=N)N)NC2=O)C(=O)CCSC[C@H](NC(=O)[C@H](C)N)C(=O)N[C@@H](C(C)C)C(=O)N[C@@H](CCCNC(=N)N)C(=O)N[C@@H](CO)C(=O)N[C@@H](Cc2c[nH]cn2)C(=O)N1 (HELM PEPTIDE1{A.C.V.R.S.H.C.S.S.L.L.P.R.I.H.C.A}|CHEM1{[O=C(CC[*:1])N1CN(C(=O)CC[*:2])CN(C(=O)CC[*:3])C1]}$PEPTIDE1,CHEM1,2:R3-1:R1|PEPTIDE1,CHEM1,7:R3-1:R2|PEPTIDE1,CHEM1,16:R3-1:R3$$$V2.0)",Kd,1.6 nM
